Values after ≈ are worked out from the molar mass of the structure shown.
How the values were obtained:
KB [1] = assay: (§1) Cellular toxicity in KB cells; format: functional; conditions: Homo sapiens
Human rhinovirus 1A = assay: Anti-HRV activity against HRV-1A strain; format: functional, organism-based, human rhinovirus type 1
Outline: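 Cell-culture cytopathic effect (CPE) inhibition assay adapted from a microplate tissue-culture method. Each test was run in duplicate. EC50 was read both visually and by dye uptake. Results varied by generally no more than one dilution between duplicate runs and between read-out methods.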

rhinovirus A2 [2] = assay: Anti-HRV activity against HRV-2 strain; format: functional, organism-based, human rhinovirus type 2; conditions: Rhinovirus A
MRC5 = assay: Cellular toxicity in MRC-5 cells; format: functional; conditions: Homo sapiens
rhinovirus B14 [3] = assay: Anti-HRV activity against HRV-14 strain; format: functional, organism-based, human rhinovirus type 14; conditions: Rhinovirus B
KB [4] = assay: as §1; format: functional; conditions: Homo sapiens; remark: listed apart in the source
rhinovirus A45 = assay: Anti-HRV activity against HRV serotype 45; format: functional, organism-based; conditions: Rhinovirus A
rhinovirus A85 = assay: Anti-HRV activity against HRV serotype 85; format: functional, organism-based; conditions: Rhinovirus A
rhinovirus A2 [5] = assay: Anti-HRV activity against HRV serotype 2; format: functional, organism-based, human rhinovirus type 2; conditions: Rhinovirus A
rhinovirus B86 = assay: Anti-HRV activity against HRV serotype 86; format: functional, organism-based; conditions: Rhinovirus B
rhinovirus B72 = assay: Anti-HRV activity against HRV serotype 72; format: functional, organism-based; conditions: Rhinovirus B
rhinovirus A63 = assay: Anti-HRV activity against HRV serotype 63; format: functional, organism-based; conditions: Rhinovirus A
rhinovirus A39 = assay: Anti-HRV activity against HRV serotype 39; format: functional, organism-based; conditions: Rhinovirus A
rhinovirus A51 = assay: Anti-HRV activity against HRV serotype 51; format: functional, organism-based; conditions: Rhinovirus A
rhinovirus A89 = assay: Anti-HRV activity against HRV serotype 89; format: functional, organism-based, human rhinovirus type 89; conditions: Rhinovirus A
rhinovirus A59 = assay: Anti-HRV activity against HRV serotype 59; format: functional, organism-based; conditions: Rhinovirus A
rhinovirus A16 = assay: Anti-HRV activity against HRV serotype 16; format: functional, organism-based; conditions: Rhinovirus A
rhinovirus A9 = assay: Anti-HRV activity against HRV serotype 9; format: functional, organism-based; conditions: Rhinovirus A
Human rhinovirus sp. = assay: Percent inhibition of 100 HRV strains by the compound at a concentration of 0.064 ug/ml; format: functional
rhinovirus B70 = assay: Anti-HRV activity against HRV serotype 70; format: functional, organism-based; conditions: Rhinovirus B
rhinovirus A15 = assay: Anti-HRV activity against HRV serotype 15; format: functional, organism-based; conditions: Rhinovirus A
rhinovirus B14 [6] = assay: Anti-HRV activity against HRV serotype 14; format: functional, organism-based, human rhinovirus type 14; conditions: Rhinovirus B
KB [7] = assay: Cellular toxicity against KB cells in HRV-14 strain; format: functional; conditions: Homo sapiens
rhinovirus A29 = assay: Anti-HRV activity against HRV serotype 29; format: functional, organism-based; conditions: Rhinovirus A

Row | EC50 (Human rhinovirus 1A) [µg/mL] | EC50 (rhinovirus A2 [2]) [µg/mL] | EC50 (rhinovirus B14 [3]) [µg/mL] | Compound | CC50 (KB [1]) [µg/mL] | CC50 (MRC5) [µg/mL] | CC50 (KB [4]) [µg/mL] | also measured
1 | 4.12 (≈ 10.6 µM) | 6 (≈ 15.5 µM) | – | CCC/N=C/c1ccc(OCCC2CCN(c3ccc(Cl)nn3)CC2)cc1 | 30 (≈ 77.5 µM) | > 50 | – | –
2 | < 0.16 | – | 0.002 (≈ 0.00514 µM) | CCO/N=C/c1ccc(OCCC2CCN(c3ccc(Cl)nn3)CC2)cc1 | – | > 50 | 0.8 (≈ 2.06 µM) | –
3 | 9.72 (≈ 28.1 µM) | 2 (≈ 5.78 µM) | – | O=Cc1ccc(OCCC2CCN(c3ccc(Cl)nn3)CC2)cc1 | 20 (≈ 57.8 µM) | > 50 | – | –
4 | 1.01 (≈ 2.7 µM) | 2 (≈ 5.35 µM) | – | CN/N=C/c1ccc(OCCC2CCN(c3ccc(Cl)nn3)CC2)cc1 | 10 (≈ 26.7 µM) | > 50 | – | –
5 | – | 0.01 (≈ 0.0261 µM) | 0.004 (≈ 0.0105 µM) | CCO/N=C(\C)c1ccc(OCCC2CCN(c3ccc(C)nn3)CC2)cc1 | > 1 | – | > 1 | –
6 | – | 0.02 (≈ 0.0496 µM) | 0.018 (≈ 0.0447 µM) | CC(C)O/N=C/c1ccc(OCCC2CCN(c3ccc(Cl)nn3)CC2)cc1 | 1 (≈ 2.48 µM) | – | 0.7 (≈ 1.74 µM) | –
7 | – | 0.004 (≈ 0.00993 µM) | 0.01 (≈ 0.0248 µM) | CCCO/N=C/c1ccc(OCCC2CCN(c3ccc(Cl)nn3)CC2)cc1 | > 1 | – | 0.4 (≈ 0.993 µM) | –
8 | – | > 0.25 | 0.062 (≈ 0.182 µM) | Cc1ccc(N2CCC(CCOc3ccc(/C=N/O)cc3)CC2)nn1 | > 0.25 | – | > 0.25 | –
9 | < 0.16 | < 0.05 | – | CCOC(=O)c1ccc(OCCC2CCN(c3ccc(Cl)nn3)CC2)cc1 | 50 (≈ 128 µM) | > 50 | – | –
10 | – | 0.9 (≈ 2 µM) | 0.4 (≈ 0.887 µM) | Clc1ccc(N2CCC(CCOc3ccc(/C=N/OCc4ccccc4)cc3)CC2)nn1 | 0.6 (≈ 1.33 µM) | – | 0.6 (≈ 1.33 µM) | –
11 | – | 0.08 (≈ 0.217 µM) | 0.023 (≈ 0.0624 µM) | CO/N=C(\C)c1ccc(OCCC2CCN(c3ccc(C)nn3)CC2)cc1 | > 1 | – | > 1 | –
12 | – | 0.15 (≈ 0.423 µM) | 0.004 (≈ 0.0113 µM) | CO/N=C/c1ccc(OCCC2CCN(c3ccc(C)nn3)CC2)cc1 | > 1 | – | > 1 | –
13 | – | 0.4 (≈ 0.993 µM) | 0.2 (≈ 0.496 µM) | CC/C(=N\OC)c1ccc(OCCC2CCN(c3ccc(Cl)nn3)CC2)cc1 | > 1 | – | 0.6 (≈ 1.49 µM) | –
14 | < 0.16 | 0.6 (≈ 1.6 µM) | – | CCC(=O)c1ccc(OCCC2CCN(c3ccc(Cl)nn3)CC2)cc1 | 7 (≈ 18.7 µM) | > 50 | – | –
15 | 8.52 (≈ 22.7 µM) | 4 (≈ 10.6 µM) | – | NNC(=O)c1ccc(OCCC2CCN(c3ccc(Cl)nn3)CC2)cc1 | 20 (≈ 53.2 µM) | > 50 | – | –
16 | – | 0.006 (≈ 0.015 µM) | 0.006 (≈ 0.015 µM) | C=CCO/N=C/c1ccc(OCCC2CCN(c3ccc(Cl)nn3)CC2)cc1 | 0.5 (≈ 1.25 µM) | – | 0.4 (≈ 0.998 µM) | –
17 | – | 0.009 (≈ 0.0251 µM) | – | CC(C)S(=O)(=O)n1c(N)nc2ccc(/C(=N/O)c3ccccc3)cc21 [ENVIROXIME] | 2 (≈ 5.58 µM) | – | – | –
18 | < 0.16 | – | 0.0016 (≈ 0.00433 µM) | CCOC(=O)c1ccc(OCCC2CCN(c3ccc(C)nn3)CC2)cc1 [PIRODAVIR] | – | > 50 | – | EC50 (rhinovirus A45): > 5 µg/mL; EC50 (rhinovirus A85): 0.00472 µg/mL (≈ 0.0128 µM); EC50 (rhinovirus A2 [5]): 0.00277 µg/mL (≈ 0.0075 µM); EC50 (rhinovirus B86): 0.00956 µg/mL (≈ 0.0259 µM); EC50 (rhinovirus B72): 0.0348 µg/mL (≈ 0.0941 µM); EC50 (rhinovirus A63): 0.00083 µg/mL (≈ 0.00225 µM); EC50 (rhinovirus A39): 0.0018 µg/mL (≈ 0.00487 µM); EC50 (rhinovirus A51): 0.00521 µg/mL (≈ 0.0141 µM); EC50 (rhinovirus A89): 0.0057 µg/mL (≈ 0.0154 µM); EC50 (rhinovirus A59): 0.00437 µg/mL (≈ 0.0118 µM); EC50 (rhinovirus A16): 0.0152 µg/mL (≈ 0.0412 µM); EC50 (rhinovirus A9): 0.00205 µg/mL (≈ 0.00555 µM); inhibition at 0.064 µg/mL (Human rhinovirus sp.): 80%; EC50 (rhinovirus B70): 0.00214 µg/mL (≈ 0.00579 µM); EC50 (rhinovirus A15): 0.00702 µg/mL (≈ 0.019 µM); EC50 (rhinovirus B14 [6]): 0.00365 µg/mL (≈ 0.00988 µM); CC50 (KB [7]): > 1 µg/mL; EC50 (rhinovirus A29): 0.00374 µg/mL (≈ 0.0101 µM)
19 | – | – | – | Cc1cc(CCCOc2c(C)cc(-c3noc(C(F)(F)F)n3)cc2C)on1 [PLECONARIL] | – | – | – | EC50 (rhinovirus A45): 1.91 µg/mL (≈ 5 µM); EC50 (rhinovirus A85): 0.034 µg/mL (≈ 0.0892 µM); EC50 (rhinovirus A2 [5]): 0.0265 µg/mL (≈ 0.0694 µM); EC50 (rhinovirus B86): 0.07 µg/mL (≈ 0.184 µM); EC50 (rhinovirus B72): 0.469 µg/mL (≈ 1.23 µM); EC50 (rhinovirus A63): 0.0623 µg/mL (≈ 0.163 µM); EC50 (rhinovirus A39): 0.0449 µg/mL (≈ 0.118 µM); EC50 (rhinovirus A51): 0.0304 µg/mL (≈ 0.0797 µM); EC50 (rhinovirus A89): 0.0293 µg/mL (≈ 0.0769 µM); EC50 (rhinovirus A59): 0.387 µg/mL (≈ 1.02 µM); EC50 (rhinovirus A16): 0.108 µg/mL (≈ 0.283 µM); EC50 (rhinovirus A9): 0.0372 µg/mL (≈ 0.0974 µM); EC50 (rhinovirus B70): 0.0539 µg/mL (≈ 0.141 µM); EC50 (rhinovirus A15): 0.0698 µg/mL (≈ 0.183 µM); EC50 (rhinovirus B14 [6]): 0.0313 µg/mL (≈ 0.0821 µM); EC50 (rhinovirus A29): 0.0454 µg/mL (≈ 0.119 µM)

From ChEMBL document CHEMBL1144873, “An orally bioavailable oxime ether capsid binder with potent activity against human rhinovirus” (J Med Chem, 2003)
